# Experimental data reported in PubChem BioAssay AID1217 (Sanford-Burnham Center for Chemical Genomics, 2008).
# Among all 190,000 compounds or so, about 1,300 (0.68%) were called active.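 How the source made its calls: active means primary screen inhibition at 20 µM above a set limit (cut at about 50% in these data); inactive means the rest.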 For the sample, actives were picked, then their nearest neighbours and some compounds at random.
# System: diaphorase (Clostridium kluyveri)
# Assay: diaphorase inhibitors and chemical oxidizers, primary screen, counter-screen for diaphorase-coupled primary assays, biochemical, uHTS, resorufin fluorescence (AID 1217);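 further: plate controls were DMSO with full reaction for no effect and wells lacking NADH for full effect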
# Conditions: diaphorase resazurin-to-resorufin fluorescence, NADH, 16 min; at 20 µM; active compounds read high; bacterial (C. kluyveri) enzyme, not human
# In short: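 Test system: bacterial diaphorase enzyme (C. kluyveri); Quantity: 0.14 U/mL diaphorase, enzyme working solution; Times: reaction incubation of 16 min at room temperature; Measured by: fluorescence of resorufin formed from resazurin, Ex 544/Em 590 nm; Benchmarks: positive control minus NADH, DMSO neutral control.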
row,Structure (SMILES),inhibition
1,CC(=O)Nc1ccc(NC(=O)c2sc3nc4c(c(-c5ccc(C)cc5)c3c2N)CCC4)cc1,51.1% (active)
2,O=C(NCc1ccccn1)c1cc(-c2ccccc2Cl)on1,4.9% (inactive)
3,Cc1ccc2[nH]c(=O)c(CC=C(Cl)Cl)c(C)c2c1,7.7% (inactive)
4,COc1cccc(CC2(CO)CCCN(Cc3nc(-c4cccs4)oc3C)C2)c1 (stereo not drawn),17.2% (inactive)
5,CN1CCN(CC(=O)Nc2cccc([N+](=O)[O-])c2)CC1,12% (inactive)
6,O=c1[nH]c2ccccc2n2c(-c3ccccc3)nnc12,66.5% (active)
7,O=C1CC(=O)Nc2cc(S(=O)(=O)N3CCN(c4cccc(C(F)(F)F)c4)CC3)ccc2N1,0.3% (inactive)
8,O=C1CCCC2=C1C(c1cccs1)CC(=O)N2c1ccc(F)cc1 (stereo not drawn),6.3% (inactive)
9,CC1=C/C(=N\S(=O)(=O)c2ccccc2)C(C(C)C)=CC1=O,21.7% (inactive)
10,CCN(CC)c1ccc(C(=O)N/N=C/c2ccc(N3CCOCC3)cc2)cc1,14.2% (inactive)
11,COC(=O)C[n+]1cccc2ccccc21,2.1% (inactive)
12,COC(=O)C1CCN(C(=O)c2cc(=O)[nH]c3ccccc23)CC1,6.4% (inactive)
13,O=C(Cc1cccs1)Nc1nnc(SCc2ccc(F)cc2)s1,11.1% (inactive)
14,CC(C)CCN1CCN(Cc2cn[nH]c2C2CCCCC2)CC1CCO (stereo not drawn),8.8% (inactive)
15,O=C(OCC1O[C@@H](OC(=O)c2cc(O)c(O)c(O)c2)[C@@H](OC(=O)c2cc(O)c(O)c(O)c2)[C@@H](OC(=O)c2cc(O)c(O)c(O)c2)[C@@H]1OC(=O)c1cc(O)c(O)c(O)c1)c1cc(O)c(O)c(O)c1 (stereo partly drawn),71.3% (active)
16,Oc1c(CN2CCN(c3ccc(F)cc3)CC2)cc(Cl)c2cccnc12,14.9% (inactive)
17,CC(=O)Nc1ccc(S(=O)(=O)N(CCc2ccccc2)CC(=O)N/N=C/c2ccc(C(=O)O)cc2)cc1,0.3% (inactive)
18,Cc1ccc(-n2[nH]c(C)c(/C=N/NC(=O)c3cccc([N+](=O)[O-])c3)c2=O)cc1C,22% (inactive)
19,CCOC(=O)C1(CC2CCCCO2)CCN(Cc2nc(-c3cccs3)oc2C)CC1 (stereo not drawn),56.2% (active)
20,CC(Sc1nc2c([nH]c3ccccc32)c(=O)n1C)c1ccccc1 (stereo not drawn),2.9% (inactive)
21,CCNCc1cc2cc(C)ccc2[nH]c1=O,20% (inactive)
22,CCOC(=O)C1(S(=O)(=O)c2ccccc2)CCN(Cc2ccccc2)CC1,16.8% (inactive)
23,O=C(CSc1n[nH]c(-c2cccnc2)n1)Nc1ccnc2ccccc12,54% (active)
24,CC(C)(C)SCCNC(=O)c1cccc([N+](=O)[O-])c1,1.8% (inactive)
25,COc1cccc(-n2c(=S)[nH]c3c(oc4ccccc43)c2=O)c1,71.4% (active)
26,Cn1c(-c2ccco2)nc2cc3ccccc3cc21,18.4% (inactive)
27,COc1ccc(OC)c2[nH]c(=O)c(CCNC(=O)C(=O)c3c[nH]c4ccccc34)cc12,66.1% (active)
28,CC(=O)c1c(O)cc2n(c1=O)-c1ccc(Cl)cc1C2(C)C,18.3% (inactive)
